Measured values: ChEMBL document CHEMBL1125613, “Synthesis, receptor binding, and tissue distribution of 7 alpha- and 11 beta-substituted (17 alpha,20E)- and (17 alpha,20Z)-21-[125I]iodo-19-norpregna-1,3,5(10),20-tetraene-3,17-diols” (J Med Chem, 1991)

Biological target: Estrogen receptor (Mus musculus) (UniProt O08537+P19785)
Experiment: Relative binding affinity for murine cytoplasmic estrogen receptor as displacement of [3H]estradiol
Format: protein assay
Settings: not given
In short: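 Murine uterine cytoplasmic extract incubated 18 h at 0–4 °C with 20 nM [3H]estradiol, with or without competitor at 2 nM to 20 μM. Concentration for 50% competition of specific binding was read from the curve. RBA = 100 × ratio of estradiol to competitor concentration at 50% competition. Mean of three experiments.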

Estrogen receptor (Mus musculus), sequence (O08537 whole entry, looked up): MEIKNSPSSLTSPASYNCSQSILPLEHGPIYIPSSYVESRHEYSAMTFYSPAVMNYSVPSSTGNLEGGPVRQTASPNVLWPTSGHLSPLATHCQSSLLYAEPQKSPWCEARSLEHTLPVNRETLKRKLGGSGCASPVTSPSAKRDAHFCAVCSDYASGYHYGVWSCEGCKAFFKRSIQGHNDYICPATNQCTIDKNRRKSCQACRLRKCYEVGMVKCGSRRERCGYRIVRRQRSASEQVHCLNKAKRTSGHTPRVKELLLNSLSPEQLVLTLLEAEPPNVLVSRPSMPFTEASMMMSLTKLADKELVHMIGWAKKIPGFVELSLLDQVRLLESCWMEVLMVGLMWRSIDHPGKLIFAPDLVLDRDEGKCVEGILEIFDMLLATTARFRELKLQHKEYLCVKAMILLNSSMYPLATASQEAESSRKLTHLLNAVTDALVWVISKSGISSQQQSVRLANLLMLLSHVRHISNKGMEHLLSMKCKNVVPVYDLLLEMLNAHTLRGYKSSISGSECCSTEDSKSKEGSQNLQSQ
Estrogen receptor (Mus musculus), sequence (P19785 whole entry, looked up): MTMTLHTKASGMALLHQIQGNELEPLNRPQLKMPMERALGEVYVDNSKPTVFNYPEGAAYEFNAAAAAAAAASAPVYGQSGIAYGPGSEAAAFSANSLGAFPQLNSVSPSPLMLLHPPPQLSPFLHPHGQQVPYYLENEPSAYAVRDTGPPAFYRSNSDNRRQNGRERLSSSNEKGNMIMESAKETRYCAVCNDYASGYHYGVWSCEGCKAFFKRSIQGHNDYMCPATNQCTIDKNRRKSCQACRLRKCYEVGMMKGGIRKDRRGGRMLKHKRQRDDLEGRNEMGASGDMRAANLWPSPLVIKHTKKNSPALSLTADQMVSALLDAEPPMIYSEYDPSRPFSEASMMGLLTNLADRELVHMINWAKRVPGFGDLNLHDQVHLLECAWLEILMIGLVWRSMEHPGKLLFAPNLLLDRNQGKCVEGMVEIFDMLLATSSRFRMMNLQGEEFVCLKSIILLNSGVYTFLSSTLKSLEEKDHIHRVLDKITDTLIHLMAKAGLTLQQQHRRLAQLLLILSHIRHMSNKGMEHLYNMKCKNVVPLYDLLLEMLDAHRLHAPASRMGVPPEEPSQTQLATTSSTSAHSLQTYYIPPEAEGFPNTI

| relative binding affinity (RBA) | Structure (SMILES) |
| --- | --- |
| 46.7 | C[C@]12CC[C@@H]3c4ccc(O)cc4CC[C@H]3[C@@H]1CC[C@@]2(O)/C=C\I |
| 32.8 | C[C@]12CC[C@@H]3c4ccc(O)cc4CC[C@H]3[C@@H]1CC[C@@]2(O)/C=C/I |
| 43.2 | C[C@@H]1Cc2cc(O)ccc2[C@H]2CC[C@@]3(C)[C@@H](CC[C@@]3(O)/C=C/I)[C@H]12 |
| 32 | CO[C@H]1C[C@@]2(C)[C@@H](CC[C@@]2(O)/C=C\I)[C@@H]2CCc3cc(O)ccc3[C@H]21 |
| 44.9 | C[C@@H]1Cc2cc(O)ccc2[C@H]2CC[C@@]3(C)[C@@H](CC[C@@]3(O)/C=C\I)[C@H]12 |
| 27.7 | CO[C@H]1C[C@@]2(C)[C@@H](CC[C@@]2(O)/C=C/I)[C@@H]2CCc3cc(O)ccc3[C@H]21 |

The remaining lines, values behind:

| Structure (SMILES) | relative binding affinity (RBA) |
| --- | --- |
| C#C[C@]1(O)CC[C@H]2[C@@H]3[C@H](C)Cc4cc(O)ccc4[C@H]3CC[C@@]21C | 73.1 |
| C#C[C@]1(O)CC[C@H]2[C@@H]3CCc4cc(O)ccc4[C@H]3[C@@H](OC)C[C@@]21C | 15.3 |
| CCO[C@H]1C[C@@]2(C)[C@@H](CC[C@@]2(O)/C=C\I)[C@@H]2CCc3cc(O)ccc3[C@H]21 | 30.8 |
| C=C[C@]1(O)CC[C@H]2[C@@H]3[C@H](C)Cc4cc(O)ccc4[C@H]3CC[C@@]21C | 58.1 |
| C=C[C@]1(O)CC[C@H]2[C@@H]3CCc4cc(O)ccc4[C@H]3[C@@H](OC)C[C@@]21C | 13.5 |
| CCO[C@H]1C[C@@]2(C)[C@@H](CC[C@@]2(O)/C=C/I)[C@@H]2CCc3cc(O)ccc3[C@H]21 | 21.6 |
| C#C[C@]1(O)CC[C@H]2[C@@H]3CCc4cc(O)ccc4[C@H]3[C@@H](OCC)C[C@@]21C | 21 |

Species on record: Rattus norvegicus
Experiment: Biodistribution studied in the ovaries of immature Fischer female rats at 5 hour
Format: ADME, organism-based, Female gonad
Settings: in vivo
In short: (§1)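 Immature female Fischer rats (24 days old, 55–60 g), unanesthetized in retention cages, given 3 μCi (111 kBq) nca 125I-labeled steroid in 200 μL via lateral tail vein. Vehicle was 9% ethanol in saline with 1% Tween-80, filtered 0.22 μm. Killed at 5 h under ether; tissues KCl-washed, blotted, weighed, gamma-counted; % ID/g, average of 4–5 rats, % CV.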

| Concentration | Structure (SMILES) |
| --- | --- |
| 2.91% | C[C@@H]1Cc2cc(O)ccc2[C@H]2CC[C@@]3(C)[C@@H](CC[C@@]3(O)/C=C/[125I])[C@H]12 |

Species on record: Rattus norvegicus
Experiment: Biodistribution studied in the adrenals of immature Fischer female rats at 5 hour
Format: ADME, organism-based, Adrenal gland
Settings: in vivo
In short: as §1

| Concentration | Structure (SMILES) |
| --- | --- |
| 0.88% | C[C@@H]1Cc2cc(O)ccc2[C@H]2CC[C@@]3(C)[C@@H](CC[C@@]3(O)/C=C\[125I])[C@H]12 |
